Series [1] has as its system Chlamydia pneumoniae. Nature of the series: Antichlamydial activity against Chlamydia pneumoniae K7 infected in HL cells assessed as chlamydial inhibition at 50 uM after 70 hrs by fluorescent microscopic analysis. The series is classed as functional. The gist of the method:
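Confluent HL cells infected with C. pneumoniae K7 at MOI 0.3 in medium with 1 μg/mL cycloheximide, centrifuged 500 rpm 1 h, then held at 37 °C for 1 h. At 2 h, compound added at 50 μM or DMSO vehicle. After 70 h at 37 °C, inclusions stained and counted in four fields per coverslip under a fluorescence microscope (20×). Inhibition % is relative to mean vehicle counts.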

Series [2] concerns Chlamydia pneumoniae. Nature of the series: Antichlamydial activity against Chlamydia pneumoniae K7 infected in HL cells after 70 hrs by fluorescent microscopic analysis. The series is classed as functional, organism-based. The note with it: for IC50: K7, HL, 70 h; for MIC90: K7, 70 h. The gist of the method: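 HL cells grown to confluence, infected with C. pneumoniae K7 at MOI 0.3 in medium with 1 μg/mL cycloheximide, centrifuged 500 rpm 1 h, then 37 °C 1 h. At 2 h, inoculum replaced by cycloheximide medium with compound at 12 concentrations from 1 nM to 100 μM. Incubated 70 h at 37 °C, stained, and inclusions counted by fluorescence microscopy. Three runs; IC50 from variable-slope sigmoidal fit. Azithromycin 20 nM as positive control.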

Series [3] is described as follows: (§1) Cytotoxicity against human HL cells assessed as cell viability at 50 uM after 72 hrs by resazurin dye based fluorescence assay relative to control. The note with it: HL cells, read-out: Activity. The gist of the method: (§2)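 HL cells grown overnight to confluence, then exposed to compound at 50 μM for 72 h at 37 °C, four parallel replicates. Read-out after 2 h with 20 μM resazurin in PBS, fluorescence at 570/590 nm (ex/em). Viability % is relative to cells in 0.25% DMSO medium. Usnic acid 50 μM as positive control.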
On the technique in general: The colour change of resazurin is a common sign of viable cells or microbes.

The test system of another series is HL. Described as §1. The note with it: hl, 72 h, 50 µM. A digest of the protocol: as §2

Molecules are shown by their SMILES. Values after ≈ are worked out from the molar mass of the structure shown. Where a name gives a salt, the structure may show the parent alone.

By inhibition is commonly meant the change of the read-out against control, counted positive when it falls. For orientation: IC50 means the concentration at which inhibition is half-maximal. For `CC(=O)N[C@H]1CN2CC[C@H](O)[C@@H]2[C@@H](O)[C@@H]1O`, in the series on Chlamydia pneumoniae [1], the inhibition at 50 µM stood at 59.8%. For the same compound, the IC50 in the series on Chlamydia pneumoniae [2] is 67.2 µM. Also, the viability at 72 h, 50 µM in series [3] was found to be 86.6%.

With `C=C[C@](C)(O)CC[C@H]1C(=C)CC[C@H]2C(C)(C)CCC[C@]12C`, the inhibition at 50 µM with Chlamydia pneumoniae [1] amounted to 60%. In addition, inhibition with Chlamydia pneumoniae [2] was half-maximal at 35.5 µM (IC50). In series [3], the viability at 72 h, 50 µM is 88.6%.

For `CCC1=CC2CN3CCc4c([nH]c5ccccc45)[C@@](C(=O)OC)(C2)C13`, the inhibition at 50 µM with Chlamydia pneumoniae [1] turned out to be 68.1%. In the series on Chlamydia pneumoniae [2], this compound displayed an IC50 of 52.6 µM. Further, the viability at 72 h, 50 µM in series [3] was determined as 88.9%.

For `O=c1cc(-c2ccccc2)oc2cc(O)cc(O)c12` [CHRYSIN], the Activity result in the series on HL is listed as “Toxic”.

Turning to `Cn1c(-c2ccc3c(c2)OCO3)cc(=O)c2ccccc21` [GRAVEOLINE], the inhibition at 50 µM in the series on Chlamydia pneumoniae [1] came out at 5.3%. Besides, in series [3], the viability at 72 h, 50 µM came to 100%.

For the compound `COc1ccc2c(c1)[nH]c1c(C)nccc12` [HARMINE HYDROCHLORIDE], in the series on Chlamydia pneumoniae [1], the inhibition at 50 µM came out at 26%. Also, the viability at 72 h, 50 µM in series [3] was determined as 87.3%.

For `COc1ccc([C@@H]2CC(=O)c3c(O)cc(O[C@@H]4O[C@H](CO[C@@H]5O[C@@H](C)[C@H](O)[C@@H](O)[C@H]5O)[C@@H](O)[C@H](O)[C@H]4O)cc3O2)cc1O` [HESPERIDIN], in the series on Chlamydia pneumoniae [1], the inhibition at 50 µM turned out to be 26.8%. Moreover, in series [3], the viability at 72 h, 50 µM worked out at 101%.

Take `O=C1Nc2ccccc2/C1=C1/Nc2ccccc2C1=O` [INDIRUBIN]: the inhibition at 50 µM with Chlamydia pneumoniae [1] came out at 2%. Also, the viability at 72 h, 50 µM in series [3] was determined as 92.5%.

In the case of `O=c1c(O[C@@H]2O[C@H](CO)[C@@H](O)[C@H](O)[C@H]2O)c(-c2ccc(O)c(O)c2)oc2cc(O)cc(O)c12` [ISOQUERCETIN], in the series on Chlamydia pneumoniae [1], the inhibition at 50 µM is 38%. Moreover, the viability at 72 h, 50 µM in series [3] worked out at 95.8%.

Turning to `CC1=C2C(=O)[C@H]3[C@@H](CC=C4C[C@@H](O)CC[C@@]43C)[C@@H]2CC[C@]12O[C@@H]1C[C@H](C)CN[C@H]1[C@H]2C` [JERVINE], the inhibition at 50 µM in the series with Chlamydia pneumoniae [1] was 74.8%. The compound also yielded an IC50 in the series on Chlamydia pneumoniae [2] of 25.6 µM. Moreover, the viability at 72 h, 50 µM in series [3] is 89.3%.

Turning to `OC[C@@H]1CCCN2CCCC[C@H]12` [LUPININE], in the series with Chlamydia pneumoniae [1], the inhibition at 50 µM came out at 28.2%. The viability at 72 h, 50 µM in series [3] came to 98.7%.

One may read the MIC90 as the lowest concentration that inhibits either 90% of growth or 90% of the strains tested, depending on the study. Consider `COc1c(C)c2c(c(O)c1C/C=C(\C)CCC(=O)O)C(=O)OC2` [MYCOPHENOLIC ACID], for which the inhibition at 50 µM in the series with Chlamydia pneumoniae [1] is 98%. In the series on Chlamydia pneumoniae [2], the MIC90 worked out at 1 µM (≈ 0.32 µg/mL) and it took 0.31 µM to reach half-maximal inhibition (IC50). In addition, the viability at 72 h, 50 µM in series [3] came to 86.6%.

For `CC1COc2c(N3CCN(C)CC3)c(F)cc3c(=O)c(C(=O)O)cn1c23` (stereo not given) [OFLOXACIN], in the series on Chlamydia pneumoniae [2], the MIC90 was determined as 1.38 µM (≈ 0.499 µg/mL).

Take `COc1ccc2ccc(=O)oc2c1CC=C(C)C` [OSTHOLE]: the Activity result in the series with HL is recorded as “Toxic”.

Regarding `OC1c2ccccc2N=C2CCCN21` (stereo not given) [PEGANOLE], in the series on Chlamydia pneumoniae [1], the inhibition at 50 µM worked out at 66.2%. Further, the IC50 in the series with Chlamydia pneumoniae [2] worked out at 35.1 µM. Moreover, in series [3], the viability at 72 h, 50 µM was 95.2%.

`CCCCC[C@H](O)/C=C/C1=C(CCCCCCC(=O)O)C(=O)CC1` [PROSTAGLANDIN B1]: in the series on Chlamydia pneumoniae [1], the inhibition at 50 µM stood at 39.8%. Further, the viability at 72 h, 50 µM in series [3] came to 109%.

For the compound `c1ccc2c3c([nH]c2c1)CNCC3` [TRYPTOLINE], the inhibition at 50 µM in the series on Chlamydia pneumoniae [1] is 4.9%. Besides, the viability at 72 h, 50 µM in series [3] is 84.8%.

Regarding `O[C@H]1CCN2Cc3ccccc3N=C12` [VASICINE], the inhibition at 50 µM with Chlamydia pneumoniae [1] was -1.4%. The viability at 72 h, 50 µM in series [3] came to 102%.

(Values after ChEMBL document CHEMBL4130515, “Identification of Privileged Antichlamydial Natural Products by a Ligand-Based Strategy” (J Nat Prod, 2017).)
